This is an account of results in PubChem BioAssay.

The nature of experiment [1]: inhibitors of TNFa-induced NFkB p65 translocation, primary screen, imaging, HUVEC, MLSMR starter and 10KST1 sets (AID 438;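 active means inhibition above 20% together with a positive visual image hit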;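 further: compound added about 3h40 before a 20 min TNFalpha stimulation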;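 on inhibition: signal is the nuclear over cytoplasmic p65 intensity ratio per well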). The conditions noted are these: HUVEC TNFa-induced p65 nuclear translocation; cell count: measured here: nuclei count (cytotoxicity indicator), at 2.08 µM; inhibition: at 2 µM, stronger effect = higher value, 0% TNFa-plus-vehicle, 100% no-TNFa wells.
Experiment [2] in a line: inhibitors of mutant huntingtin aggregation, primary screen, imaging, exon1htt(103Q)mCFP cells, high-content imaging (AID 483;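 active means visual image review flags a hit and inhibition of aggregation exceeds 20%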;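 further: compound exposure lasted 3 days before fixation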;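 on nuclei count: percent of the per-plate median nuclei count of sample wells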). The conditions noted are these: exon1htt(103Q)mCFP cell line, aggregate imaging, at 2 µM; inhibition of aggregation: stronger effect = higher value; nuclei count: measured here: cell count, toxicity.
Experiment [3] can be described thus: inhibitors of E-selectin induction by TNFa, primary screen, imaging, HUVEC, immunofluorescence, MLSMR starter and 10KST1 sets (AID 487).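 On inhibition: signal is fraction of cell area covered by stained E-selectin grains.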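 On nuclei count: 100% = median nuclei count of all wells on the same plate.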 The note with it: HUVEC TNFalpha-induced E-selectin immunofluorescence imaging, at 2 µM; inhibition: stronger effect = higher value; nuclei count: measured here: cell number, toxicity.
Experiment [4] concerns the target Voltage-gated potassium channel subunit beta-2 (Rattus norvegicus) (UniProt P62483). Description: KvBeta enzyme negative modulators, primary screen, biochemical, NADPH fluorescence (AID 622;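 active means fluorescence slope higher than the sample average by over 3 SD, cut at about -0.22 in these data, passing the limit was not always enough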;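 further: slope of raw intensity against log time taken from 70 to 1610 s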). The note with it: recombinant KvBeta, 4-cyanobenzaldehyde reduction, at 10 µM, stronger effect = higher value.
The target is the same in experiment [5]. Description: KvBeta positive modulators, primary screen, biochemical, NADPH fluorescence (AID 623;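 active means NADPH fluorescence slope more negative than the mean of all samples by about 3 SD, 99.7% confidence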;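 further: fluorescence intensity change per second fitted from 20 to 320 s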). The note with it: Recombinant KvBeta, NADPH fluorescence decrease slope, 10 min; at 10 µM; stronger effect = lower value.
Experiment [6] has as its target Alpha-2C adrenergic receptor (Homo sapiens) (UniProt P18825). Description: modulators of alpha2C/GIRK thallium flux, primary screen, cell-based, HEK293 alpha2C/GIRK1/2 (AID 624;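 active means fluorescence slope after compound addition differing from the mean of all screened samples at 99.7% confidence, in either direction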;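 further: slope of fluorescence ratio to pre-addition baseline per second over 15 to 24 s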). The conditions noted are these: thallium flux BTC fluorescence, at 10 µM, actives lie on both sides.
Experiment [7] can be described thus: inhibitors of larval lipid processing in zebrafish, primary screen, whole organism, PED6 fluorescence, gall bladder and intestine (AID 686;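 active means a full or partial loss of lipid-probe fluorescence in the fish gall bladder, intestine or both, judged by eye; inactive means no fluorescence loss, or compound toxic to the fish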;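 further: larvae 5 to 7 days old with five fish per well; signal comes from phospholipase A2 cleavage of quenched PED6 carried via bile; overnight exposure to compound and PED6 before scoring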). The conditions noted are these: Zebrafish larvae PED6 lipid processing, fluorescence scoring; screened at 20 µM (by protocol). The method in brief:
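Test system – live zebrafish larvae aged 5-7 days, whole organism · Buffer or medium – E3 fish medium · Reagent – quenched phospholipase substrate PED6, 100 nM final, ingested by larvae · Doses – 20 µM single dose · Incubation – overnight compound and PED6 incubation · Technique – visual fluorescence microscopy scoring of gall bladder, gut · Read-out basis – visual per-well fluorescence inhibition score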

A short description of experiment [8]: inhibitors of Sendai virus-induced IRF3 signaling, primary screen, TLR/RLR signaling modifier project, cell-based, Sendai virus stimulus, luciferase, 10K MLSCN set (AID 602276;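 active means inhibition at or above 50% at 10 µM; inactive means inhibition below 50%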;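 further: firefly luciferase from ISG56 promoter only with Renilla not read in this screen; 0% = Sendai virus plus DMSO and 100% = medium plus DMSO without virus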). The conditions noted are these: HEK293 RL24 IRF3 luciferase reporter, at 10 µM, stronger effect = higher value. (In general: A reporter such as luciferase makes a cellular process visible.)
A short description of experiment [9]: inhibitors of poly I:C-induced TLR3 signaling, primary screen, cell-based, poly I:C stimulus, luciferase, 10K MLSCN set (AID 602277;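 active means inhibition of the reporter signal at or above 50%; inactive means inhibition below 50%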). The note with it: HEK293-TLR3 RL24 IRF3 luciferase reporter, at 10 µM, stronger effect = higher value.

Active and inactive are the calls of the source.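 How the source made its calls, unless noted: active means visually confirmed hit in the image check and inhibition above 20%; inconclusive means visually confirmed hit but inhibition not above 20%; inactive means no visual hit in the image check.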

Chain of Alpha-2C adrenergic receptor (Homo sapiens) (P18825 whole entry, looked up): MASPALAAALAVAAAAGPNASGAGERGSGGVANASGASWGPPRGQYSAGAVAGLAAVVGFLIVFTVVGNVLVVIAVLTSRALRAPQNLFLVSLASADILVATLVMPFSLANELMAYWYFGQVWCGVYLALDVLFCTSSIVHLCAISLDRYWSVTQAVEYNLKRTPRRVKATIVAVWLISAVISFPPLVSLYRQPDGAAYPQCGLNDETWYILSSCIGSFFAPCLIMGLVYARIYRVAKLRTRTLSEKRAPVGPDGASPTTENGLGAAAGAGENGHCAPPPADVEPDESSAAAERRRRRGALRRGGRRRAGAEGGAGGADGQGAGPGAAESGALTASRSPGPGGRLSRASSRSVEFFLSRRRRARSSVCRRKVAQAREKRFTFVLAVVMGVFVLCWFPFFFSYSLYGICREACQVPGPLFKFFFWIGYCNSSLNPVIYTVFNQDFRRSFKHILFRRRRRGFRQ
Chain of Voltage-gated potassium channel subunit beta-2 (Rattus norvegicus) (P62483 whole entry, looked up): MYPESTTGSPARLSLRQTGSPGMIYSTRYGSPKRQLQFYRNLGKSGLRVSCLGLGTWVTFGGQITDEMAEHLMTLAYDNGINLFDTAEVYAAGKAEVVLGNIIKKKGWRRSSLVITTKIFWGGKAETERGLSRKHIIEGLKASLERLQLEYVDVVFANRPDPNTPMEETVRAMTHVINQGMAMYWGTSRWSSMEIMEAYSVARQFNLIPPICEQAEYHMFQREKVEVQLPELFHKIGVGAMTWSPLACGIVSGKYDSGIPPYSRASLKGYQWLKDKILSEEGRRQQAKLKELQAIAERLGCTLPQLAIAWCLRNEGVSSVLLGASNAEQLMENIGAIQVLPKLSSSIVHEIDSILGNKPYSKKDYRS

On to `CCOc1ccc(NC(=O)COC(=O)Cn2cnnn2)cc1OCC`, for which the cell count in experiment [1] came out at 373. For the same molecule, the inhibition (usually the change of the read-out against control, counted positive when it falls) in experiment [1] was -19.6% (inactive); in [3], 33.9% (inactive); in experiment [8], 10.8% (inactive); in experiment [9], 9.82% (inactive). Besides, the inhibition of aggregation in experiment [2] was 11.4% (inactive). Besides, the figures for the nuclei count in experiment [2] and in experiment [3] were 57.8% and 72.6%, respectively. For the same molecule, the fluorescence slope in [4] is -0.468 (inactive). Further, in experiment [5], the NADPH fluorescence slope was -2.6e-05 (inactive). The slope in experiment [6] is 0.00481 (inactive). Further, the molecule was classed as inactive in experiment [7].
On to `CCn1nnnc1SCC(=O)N1c2ccccc2CCc2ccccc21`, for which, in experiment [1], the cell count was determined as 568. In addition, the inhibition in [1] is -4.6% (inactive); in experiment [3], -32.7% (inactive); in experiment [8], 1.39% (inactive); in [9], 1.68% (inactive). The inhibition of aggregation in experiment [2] was 2% (inactive). Moreover, the nuclei count in experiment [2] was found to be 96.3%; in experiment [3], 117%. Also, the fluorescence slope in [4] is -0.377 (inactive). Also, in experiment [5], the NADPH fluorescence slope was -5.8e-05 (inactive). Also, the slope in experiment [6] was 0.00737 (inactive). Also, the outcome in experiment [7] was inactive.
As for `O=C(NCc1ccco1)c1cc2sccc2n1Cc1ccccc1`, in [1], the cell count was 455. Moreover, the inhibition in experiment [1] was 5% (inactive); in experiment [3], -33.7% (inactive); in experiment [8], -19.7% (inactive); in experiment [9] it was -28.5% (inactive). Moreover, the inhibition of aggregation in [2] was 8.8% (inactive). Besides, the nuclei count in [2] was determined as 114%; in experiment [3] it was 110%. The fluorescence slope in experiment [4] is -0.463 (inactive). Besides, in experiment [5], the NADPH fluorescence slope was 5.4e-05 (inactive). The slope in [6] was 0.00405 (inactive). The result in experiment [7] was inactive.
On to `Cc1ccc(S(=O)(=O)N2CCN(C(=O)N3CCOCC3)C2c2ccc(N(C)C)cc2)cc1` (stereo unspecified), for which, in experiment [1], the cell count stood at 377. Moreover, the inhibition in experiment [1] was -0.5% (inactive); in experiment [3], -44.5% (inactive); in [8] it was 12.8% (inactive); in experiment [9], 8.2% (inactive). Also, in [2], the inhibition of aggregation was 0.7% (inactive). The nuclei count in experiment [2] was 98%; in [3], 121%. Moreover, in experiment [4], the fluorescence slope was -0.419 (inactive). The NADPH fluorescence slope in experiment [5] was -5.2e-05 (inactive). Besides, the slope in [6] is 0.00452 (inactive). Besides, the outcome in experiment [7] was inactive.
Regarding `COC(=O)c1sc(S(=O)(=O)N2CCN(c3ccccc3)CC2)c(C(=O)OC)c1C`, in [1], the cell count came to 394. Also, the inhibition was 3.6% (inactive) in [1], -151% (inactive) in experiment [3], 19.8% (inactive) in experiment [8] and 22.7% (inactive) in experiment [9]. For the same molecule, in experiment [2], the inhibition of aggregation was -23.7% (inactive). The nuclei count in [2] is 76.7%; in experiment [3], 117%. In experiment [4], the fluorescence slope was -0.385 (inactive). In experiment [5], the NADPH fluorescence slope was -3.6e-05 (inactive). Besides, the slope in experiment [6] is 0.00645 (inactive). For the same molecule, in [7], the molecule was classed as inactive.
Turning to `O=C(CSCc1n[nH]c(=O)[nH]1)NCCOc1cccc(Oc2ccccc2)c1`, the cell count in experiment [1] was 615. For the same molecule, the inhibition in experiment [1] was -13% (inactive); in experiment [3] it was -16.1% (inactive); in experiment [8] it was -14.2% (inactive); in experiment [9], 2.61% (inactive). Moreover, the inhibition of aggregation in [2] was 8.5% (inactive). Also, the nuclei count turned out to be 77.7% in experiment [2] and 105% in [3]. Also, in [4], the fluorescence slope is -0.417 (inactive). Moreover, the NADPH fluorescence slope in experiment [5] is -6.7e-05 (inactive). The slope in [6] was 0.00545 (inactive). In experiment [7], the molecule was classed as inactive.
Take `Cc1nn(C(=O)c2ccccc2)c2c1C(=O)CC(C)(C)C2`: the cell count in experiment [1] was 380. Further, the inhibition in experiment [1] is 1.3% (inactive); in experiment [3], -114% (inactive); in [8] it was 18.8% (inactive); in experiment [9], 17.1% (inactive). The inhibition of aggregation in experiment [2] was -11.8% (inactive). In addition, the nuclei count in experiment [2] was 104%; in [3], 112%. Further, the fluorescence slope in [4] is -0.419 (inactive). Moreover, the NADPH fluorescence slope in [5] was -1e-05 (inactive). The slope in experiment [6] is 0.00514 (inactive). Further, the call in experiment [7] was inactive.
In the case of `CCC(=O)Nc1cc(Cl)ccc1N1CCN(C(=O)CC)CC1`, the cell count in experiment [1] is 376. Also, the inhibition was 2.1% (inactive) in experiment [1], -17.9% (inactive) in [3], 18.6% (inactive) in experiment [8] and 16.6% (inactive) in [9]. In experiment [2], the inhibition of aggregation is 16.1% (inactive). The nuclei count in experiment [2] is 102%; in experiment [3] it was 90.8%. Moreover, the fluorescence slope in [4] was -0.465 (inactive). Also, the NADPH fluorescence slope in [5] was -1.2e-05 (inactive). The slope in experiment [6] is 0.00532 (inactive). Also, in [7], the molecule was called inactive.
As for `CC(C)Cn1c2c(c(O)c(C(=O)Nc3ncccc3O)c1=O)CCCC2`, in experiment [1], the cell count is 576. The inhibition in experiment [1] is -5.9% (inactive); in experiment [3] it was 26.1% (inactive); in experiment [8] it was 8.02% (inactive); in [9], 10.1% (inactive). Also, the inhibition of aggregation in experiment [2] is 9.6% (inactive). The nuclei count in experiment [2] was 99.1%; in [3], 105%. Further, the fluorescence slope in experiment [4] is -0.38 (inactive). Also, in [5], the NADPH fluorescence slope was -6.5e-05 (inactive). Besides, the slope in [6] was 0.00432 (inactive). The molecule was called inactive in [7].
On to `Cc1nc2ccccc2nc1OCC(=O)Nc1cc(C(F)(F)F)ccc1N1CCOCC1`, for which the cell count in experiment [1] was determined as 410. The inhibition was -5.6% (inactive) in experiment [1], 80.7% (active) in experiment [3], 12.4% (inactive) in experiment [8] and 8.99% (inactive) in experiment [9]. In addition, the inhibition of aggregation in experiment [2] is 19.2% (inactive). The results for the nuclei count in [2] and in experiment [3] were 85.4% and 113%, respectively. Also, the fluorescence slope in experiment [4] is -0.429 (inactive). Further, the NADPH fluorescence slope in [5] is -3e-05 (inactive). For the same molecule, the slope in [6] was 0.00495 (inactive). Moreover, the molecule was classed as inactive in experiment [7].
Turning to `O=C(CSc1nc2ccccc2c(=O)n1Cc1ccco1)NCc1ccccc1`, the cell count in experiment [1] turned out to be 399. For the same molecule, the inhibition in experiment [1] was -6.1% (inactive); in experiment [3], -6.6% (inactive); in [8] it was 19.4% (inactive); in experiment [9], 9.86% (inactive). Also, in experiment [2], the inhibition of aggregation is 1.9% (inactive). In addition, the values for the nuclei count in experiment [2] and in experiment [3] were 87.8% and 103%, respectively. In addition, the fluorescence slope in [4] was -0.439 (inactive). Further, the NADPH fluorescence slope in experiment [5] is -4.9e-05 (inactive). Besides, in experiment [6], the slope is 0.0067 (inactive). Also, in experiment [7], the call was inactive.
For `CC(C)(C)C(=O)OCC1OC(n2cnc(C(N)=O)n2)C(O)C1O` (stereo unspecified), the cell count in experiment [1] stood at 468. Further, the inhibition is -8.7% (inactive) in experiment [1], 49.3% (inactive) in [3], 5.04% (inactive) in experiment [8] and 4.14% (inactive) in [9]. In experiment [2], the inhibition of aggregation was 7.9% (inactive). Also, the nuclei count in experiment [2] is 88.9%; in experiment [3], 88%. For the same molecule, the fluorescence slope in [4] is -0.382 (inactive). In addition, the NADPH fluorescence slope in experiment [5] was 8.9e-07 (inactive). In addition, the slope in experiment [6] is 0.00529 (inactive). Moreover, the call in [7] was inactive.
Take `Cc1cc(-c2ccccc2)nc(SCc2ccc(C(=O)O)o2)n1`: the cell count in experiment [1] came to 398. Besides, the inhibition in experiment [1] was -1.3% (inactive); in experiment [3], -106% (inactive); in [8], 7.19% (inactive); in experiment [9], 8.59% (inactive). Also, the inhibition of aggregation in experiment [2] was 0.6% (inactive). In addition, the nuclei count was 86.2% in experiment [2] and 105% in experiment [3]. Further, in experiment [4], the fluorescence slope is -0.373 (inactive). The NADPH fluorescence slope in experiment [5] is -6.9e-05 (inactive). Also, the slope in experiment [6] is 0.00508 (inactive). Further, the molecule was called inactive in experiment [7].
